For data set [1], the system named is Hepatitis C virus. Put plainly: Inhibition of RNA synthesis activity of […]. On the set-up: species or system Hepatitis C virus subtype 1b, Con1. The note with it: for IC50: Hepatitis C virus; for IC50 / Km: Con1; for Km: Hepatitis C virus subtype 1b.
Data set [2] deals with Hepatitis C virus. As to the kind of experiment: Inhibition of RNA synthesis activity of […] 1b Con1 replicase. Details: species or system Hepatitis C virus subtype 1b. In short, it runs like this: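 Membrane-associated native replication complexes were isolated from 2209-23 replicon cells, with 20 μl reactions. One format used 2.5×10^6 cell equivalents for 60 min. The other used 3.1×10^6 cell equivalents for 90 min in 50 mM HEPES pH 7.5, 5 mM MgCl2, actinomycin D, 1 mM ATP/GTP/CTP, 0.4 μM [α-33P]UTP and a creatine phosphate regeneration system.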

In a further data set the test system is Hepatocyte. Put plainly: Drug uptake in human hepatocyte assessed as time needed for triphosphate to be reduced to half of maximum level. To be noted: hepatocytes. It is filed as ADME, cell-based, Liver. Summed up:
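Hepatocytes from 4 donors were loaded for 24 h with 2 μM 3H-drug (10 μCi/ml), washed, and placed in drug-free medium. Duplicate samples were taken 0–72 h later and analysed for triphosphates by radio-HPLC. Half-life came from a single-phase exponential decay fit, mean ± S.D. (n = 4).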

Data set [3] concerns Hepatitis C virus. Put plainly: Antiviral activity against HCV 1b Con1 in 2209-23 cells upto 100 uM after 72 hrs by luciferase based replicon assay. The note with it: Hepacivirus hominis, genotype 1b Con 1. It is filed as functional, organism-based. Summed up:
(§1)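 Huh7-derived 2209-23 cells carrying a bicistronic genotype 1b Con1 subgenomic HCV replicon with a Renilla luciferase reporter of RNA replication. Cells were exposed to compound for 72 h, and dose-dependent reduction of luciferase activity was measured to give IC50.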
In general terms: Replicon systems follow genome replication, usually without infectious particles.

In data set [4] the test system is Hepatitis C virus. As to the kind of experiment: Antiviral activity against HCV 1b Con1 in 2209-23 cells after 72 hrs by luciferase based replicon assay. It is filed as functional, organism-based, Hepacivirus hominis. To be noted: genotype 1b Con 1, 2209-23, 72 h. Summed up:
as §1

The structures appear in SMILES notation. Calls of active or inactive are those of the source. The rule behind the calls is not given here.

As for `C[C@@]1(F)[C@H](O)[C@@H](COP(=O)(O)OP(=O)(O)OP(=O)(O)O)O[C@H]1n1ccc(=O)[nH]c1=O` [GS-461203], in the data set with Hepatitis C virus [1], the Ki worked out at 141 nM and inhibition was half-maximal at 520 nM (IC50). This compound also displayed an IC50 in the data set on Hepatitis C virus [2] of 1190 nM.

In the data set with Hepatitis C virus [1], `C[C@@]1(F)[C@H](O)[C@@H](COP(=O)(O)OP(=O)(O)OP(=O)(O)O)O[C@H]1n1ccc(N)nc1=O` [PSI-6130-TP] showed a Ki of 23 nM and an IC50 of 130 nM. For the same compound, in the data set with Hepatitis C virus [2], the IC50 came out at 340 nM. In the data set with Hepatocyte, the t1/2 stood at 4.7 h.

Turning to `C[C@@]1(F)[C@H](O)[C@@H](CO)O[C@H]1n1ccc(=O)[nH]c1=O`, in the data set on Hepatitis C virus [3], the outcome was inactive. The compound also registered an IC50 in the data set on Hepatitis C virus [4] of over 100000 nM.

Regarding `Nc1ccn([C@@H]2O[C@H](COP(=O)(O)OP(=O)(O)OP(=O)(O)O)[C@@H](O)[C@H]2O)c(=O)n1`, in the data set with Hepatitis C virus [1], the Km worked out at 0.22 µM.

In the case of `O=c1ccn([C@@H]2O[C@H](COP(=O)(O)OP(=O)(O)OP(=O)(O)O)[C@@H](O)[C@H]2O)c(=O)[nH]1`, the Km in the data set with Hepatitis C virus [1] turned out to be 0.37 µM.

For orientation: Ki means the equilibrium dissociation constant of an inhibitor or competing ligand from its target. One may read the IC50 as the concentration that gives 50% inhibition. High values mean weaker potency in that assay, low ones greater potency in that assay. As usually defined, the Km is the concentration of substrate that gives half-maximal velocity.
